Bioassay records (PubChem BioAssay)
SENP8 block-1: SENP8 protease inhibitors, primary screen, biochemical, luminescence; purified SENP8, Z-RLRGG-aminoluciferin cleavage; inhibition, % at 10 µM; 1.2% of 330,000 active; AID 2540, 2010; in the data active = inhibition above about 50%
Target sequence (Q96LD8 whole entry, looked up): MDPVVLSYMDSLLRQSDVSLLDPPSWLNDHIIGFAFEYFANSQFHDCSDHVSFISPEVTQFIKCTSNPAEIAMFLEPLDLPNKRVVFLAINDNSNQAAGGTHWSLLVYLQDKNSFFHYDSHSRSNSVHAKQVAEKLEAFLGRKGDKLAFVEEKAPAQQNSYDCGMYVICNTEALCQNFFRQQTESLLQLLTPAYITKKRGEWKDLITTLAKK
SENP7 block: SENP7 protease inhibitors, primary screen, biochemical, luminescence, uHTS | recombinant SENP7, Z-RLRGG-aminoluciferin luminescence, 40 min | inhibition, % at 5 µM | Sentrin-specific protease 7 (Homo sapiens), Q9BQF6 | 1.5% of 330,000 active;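 active = inhibition above about 50% at the single test dose, limit read from the data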
Target sequence (Q9BQF6 706-1050 limits assumed): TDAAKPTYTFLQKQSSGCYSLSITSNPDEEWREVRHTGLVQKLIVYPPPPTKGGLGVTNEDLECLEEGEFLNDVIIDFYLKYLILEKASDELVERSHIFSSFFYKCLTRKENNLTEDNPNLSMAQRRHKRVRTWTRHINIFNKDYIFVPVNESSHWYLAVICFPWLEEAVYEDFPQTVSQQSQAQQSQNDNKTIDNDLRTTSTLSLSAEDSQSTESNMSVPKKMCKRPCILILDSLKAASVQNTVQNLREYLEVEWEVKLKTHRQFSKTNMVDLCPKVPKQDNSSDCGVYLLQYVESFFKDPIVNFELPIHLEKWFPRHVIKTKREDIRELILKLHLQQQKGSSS
SENP1 inh: human SENP1 catalytic domain inhibitors, primary screen, biochemical, FRET, uHTS; Sentrin-specific protease 1 (Homo sapiens), Q9P0U3; recombinant SENP1 catalytic domain, CyPet-SUMO1-YPet FRET cleavage; inhibition, % at 10 µM; 0.21% of 360,000 active; AID 624204, 2012;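 active = inhibition at least 30% at 10 µM, raw YFP signal under a set limit, fluorescence ratio 0.5 to 1.5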
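Material – human SENP1 catalytic domain · Input – SENP1 enzyme, 20 pM final · Compound dosing – single concentration of 10 µM compound, 0.5% DMSO final · Timing – enzyme reaction for 50 min at room temperature, dark · Measured by – FRET fluorescence in CFP and YFP emission channels · Control set – no-enzyme wells low, DMSO-plus-enzyme wells high control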
SENP8 block-2: human SENP8 protease inhibitors, primary screen, biochemical, fluorescence, Nedd8 protein substrate, uHTS; Sentrin-specific protease 8 (Homo sapiens), Q96LD8; recombinant SENP8; inhibition, % at 20 µM; 0.64% of 360,000 active; AID 602440, 2012; in the data active = inhibition mostly above about 40%, no sharp cut-off; inactive = mostly below about 27%
SENP6 block: SENP6 protease inhibitors, primary screen, biochemical, luminescence, uHTS. 1.8% of 330,000 active. Recombinant SENP6 catalytic domain, aminoluciferin luminescence. inhibition, % at 10 µM. AID 2599, 2010. Sentrin-specific protease 6 (Homo sapiens), Q9GZR1;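 active = inhibition above about 50% at the single tested dose, limit read from the data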
Apaf-1 inh: inhibitors of human Apaf-1 apoptosome, primary screen, biochemical, DEVD-Rh110 fluorescence, uHTS | Apoptotic protease-activating factor 1 (Homo sapiens), O14727 | reconstituted apoptosome caspase-3 activity | inhibition, % at 20 µM | 0.71% of 330,000 active | AID 489030, 2010; active = inhibition of at least 40% at 20 µM
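Material: cell-free apoptosome with Apaf-1, procaspase-3 and caspase-9; Buffer or medium: Hepes pH 7.5 with detergent and BSA; Reagent: cytochrome c trigger plus (Z-DEVD)2-Rh110 caspase-3 substrate; Times: compound with Apaf-1, dATP, procaspase-3 30 min, then 50 min reaction, room temperature; Technique: Rh110 fluorescence intensity.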
SENP8 conf: SENP8 protease inhibitors, retest, confirmation, biochemical, luminescence, single concentration. shares compounds with SENP7 block. Recombinant SENP8, Z-RLRGG-aminoluciferin luminescence, 60 min. 40% of 6,200 active. inhibition, % at 12.5 µM;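 active = mean inhibition across replicates above about 50%, limit read from the data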
SENP6 conf: SENP6 protease inhibitors, confirmation, biochemical, luminescence, single concentration; shares compounds with SENP7 block; recombinant SENP6, Z-RLRGG-aminoluciferin luminescence; inhibition, % at 12.5 µM; 58% of 6,200 active
SENP7 confirm: SENP7 protease inhibitors, retest, confirmation, biochemical, luminescence, single concentration; recombinant SENP7, Z-RLRGG-aminoluciferin luminescence, 40 min; 69% of 6,200 active; shares compounds with SENP7 block; inhibition, % at 12.5 µM; AID 488917, 2010
Casp3 SENP sel: caspase-3 protease inhibitors, confirmation, selectivity assay for SENP inhibitor project, biochemical, single concentration; shares compounds with SENP7 block; purified caspase-3, Z-DEVD-aminoluciferin luminescence, 60 min; inhibition, % at 12.5 µM; 60% of 6,200 active;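 active = mean inhibition above about 50%, limit read from the data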
Luc interf: luminescence interference (SENP counter-screen) | 39% of 6,200 active | inhibition, % at 12.5 µM | Pre-incubated SENP8/Z-RLRGG-aminoluciferin, luciferase luminescence interference | shares compounds with SENP7 block;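 active = mean inhibition above about 50% when retested at one dose, limit read from the data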
Numbers stand for hits; . = inactive; / = no result shown. Only some compounds are listed: those with a hit (about 2.9% of all), similar ones and a draw of the others.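 Rule for the calls, unless noted: active = mean inhibition above about 50% in the one-dose retest (limit read from the data); inactive = the rest.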

SMILES	SENP8 block-1	SENP7 block	SENP1 inh	SENP8 block-2	SENP6 block	Apaf-1 inh	SENP8 conf	SENP6 conf	SENP7 confirm	Casp3 SENP sel	Luc interf
Cc1ccccc1NC(=O)Nc1nc2ccc(S(C)(=O)=O)cc2s1	.	51	.	.	.	.	.	.	.	.	.
Cc1ccc(NC(=O)c2cc3ccccc3oc2=N)cc1	.	90.3	.	.	57.9	.	.	.	.	.	.
Cc1cc2c(cc1C)NC(=O)CC(c1ccccc1)=N2	/	/	.	.	/	/	/	/	/	/	/
O=C(/C=C/NNC(=O)c1ccccc1)c1ccc(Br)cc1	.	.	.	.	.	.	/	/	/	/	/
CN1CCCc2cc(C=O)ccc21	.	.	.	.	.	.	/	/	/	/	/
CC(=O)Nc1nc2cc3c(cc2s1)OCCO3	61.2	79.3	.	.	76.7	.	78.1	76.4	93.7	88.7	74.2
CCC(C)C(NC(=O)c1ccccc1)C(=O)Nc1ccc(S(=O)(=O)Nc2cc(C)nc(C)n2)cc1 (centres undefined)	.	.	.	.	.	.	/	/	/	/	/
CN(C)c1ccc(/C=C2\CCC/C(=C\c3ccccc3)C2=O)cc1	/	/	.	.	/	/	/	/	/	/	/
COc1ccc(CCN2CC(C(=O)NCc3cccc(F)c3)CCC2=O)cc1 (centres undefined)	/	/	.	.	/	/	/	/	/	/	/
COc1ccc(NC(=O)c2cc3ccccc3o2)cc1	.	.	.	.	64	.	.	.	71	50	.
Cc1noc(C)c1COc1cccc(C(=O)Nc2ccc(OCc3ccccc3)cc2)c1	.	.	.	.	57	.	.	.	.	.	.
O=C(COC(=O)c1cc(=O)[nH]c2ccccc12)Nc1nc(-c2ccc(F)cc2)cs1	/	/	.	.	/	/	/	/	/	/	/
O=C(Nc1ccc2c(c1)OCCO2)c1ccc2ccccc2n1	54	65	.	.	.	.	.	66	90	56	.
Nc1ccn(C2C=CC(CO)O2)c(=O)n1 (centres undefined)	/	/	.	.	/	/	/	/	/	/	/
CCOc1cc(C(=S)N2CCOCC2)ccc1OS(=O)(=O)c1ccc(C)cc1	.	.	.	.	.	.	/	/	/	/	/
COc1cc(NC(=O)Nc2nc(C(N)C3CCCCC3)cs2)cc(OC)c1OC (centres undefined)	/	/	.	.	/	/	/	/	/	/	/
COc1ccc(/C=N/NS(=O)(=O)c2ccc(C)cc2)cc1OC(=O)c1ccccc1	.	.	.	.	.	.	/	/	/	/	/
CCN(C[C@H]1N[C@@](CC)(C(=O)OC)[C@H]2C(=O)N(C)C(=O)[C@@H]12)S(=O)(=O)c1ccc(OC)cc1	.	.	.	.	.	.	/	/	/	/	/
O=C(Nc1ccc2c(c1)OCO2)c1cccc(Cl)c1	81.1	92.2	.	.	92.1	.	.	86.6	98.5	89.6	74.0
O=C(Nc1ccc(F)c(F)c1)c1ccc2c(c1)OCO2	66.9	.	.	.	71.1	.	73.4	74.4	90.8	76.1	.
O=C1N=c2ccccc2=C1c1sc(NS(=O)(=O)c2ccccc2)nc1O	.	.	.	.	.	.	/	/	/	/	/
O=[N+]([O-])c1ccc(NN=Cc2cccc([N+](=O)[O-])c2)cc1	/	/	.	.	/	/	/	/	/	/	/
COc1ccc(CC(=O)N(C)c2ccccc2)cc1S(=O)(=O)N1CCOCC1	/	/	.	.	/	/	/	/	/	/	/
COc1ccc(N2CCN(C(=O)COC(=O)CC(NC(N)=O)c3ccc(Cl)cc3)CC2)cc1 (centres undefined)	/	/	.	.	/	/	/	/	/	/	/
CCN(CC)C(=O)Cn1cc(C(=O)C(=O)Nc2ccc3c(c2)OCO3)c2ccccc21	/	/	.	.	/	/	/	/	/	/	/
SMILES	SENP8 block-1	SENP7 block	SENP1 inh	SENP8 block-2	SENP6 block	Apaf-1 inh	SENP8 conf	SENP6 conf	SENP7 confirm	Casp3 SENP sel	Luc interf
CC(=O)Nc1ccc2oc(-c3ccccc3Br)nc2c1	58.3	58.7	.	.	83.6	.	81.0	76.3	90.4	67.7	64.7
Cn1c(O)c(C=NCCCCCC(=O)O)c(=O)n(C)c1=O	/	/	.	.	/	/	/	/	/	/	/
Nc1ccccc1C#Cc1ccccc1	57	66	.	.	67	.	.	76	91	59	63
Cc1ccc2nc(-c3ccc(NC(=O)c4ccco4)cc3)[nH]c2c1	.	.	.	.	51	.	.	.	64	.	.
CC(C)=CC(=O)Nc1ccc(Br)cc1	.	54	.	.	.	.	.	.	83	61	60
N/C(=N\OC(=O)COc1cc(Cl)c(Cl)cc1Cl)c1ccccn1	58	77	.	.	79	.	.	55	.	52	.
CC(C)(C)c1ccc(NC(=O)c2ccsc2)cc1	82	82	.	.	86	.	86	85	98	78	.
Cc1cccc2c(=O)n3c(cc12)-c1[nH]c2ccccc2c1CC3	/	/	.	.	/	/	/	/	/	/	/
O=C1/C(=C/c2ccc(F)cc2)CCC1C1CCCC1 (centres undefined)	62	62	.	.	.	.	.	.	.	54	.
O=C(COC(=O)c1cc[n+]([O-])cc1)Nc1cccc(F)c1	.	.	.	.	.	.	/	/	/	/	/
Nc1cccc(-c2cn3cc(C(F)(F)F)cc(Cl)c3n2)c1	70	86	.	.	82	.	84	84	97	86	86
N#C/C(=C/c1ccc(O)c(O)c1)c1nc2ccccc2[nH]1	70	72	.	.	80	.	82	81	94	78	.
